Laboratory results: the RNAGym collection of RNA variant scans (doi:10.1101/gad.245936.114)
Variants at the floor of the assay were thinned out.

B1: tRNA (parent)
chain: CUCUCGGUAGCCAAGUUGGUUUAAGGCGCAAGACUUUAAUUUAUCACUACGAAAUCUUGAGAUCGGGCGUUCGACUCGCCCCCGGGAGAUUUUUUCCUCGAGCAA

Variants of: B1
Experiment: nonsense suppression (GFP-seq) (ratio to wild type); higher = more function; SUP4oc tRNA, yeast GFP reporter sort-seq
Procedure, shortened: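 Yeast carrying genome-integrated SUP4oc tRNA variants from a library with ~3% random mutations were grown in raffinose/galactose medium with 80 mg/L adenine. Each strain also carried a galactose-driven GFP ochre reporter and RFP. Cells were sorted into GFP/RFP bins, and each bin was Illumina-sequenced (phred ≥30). Nonsense suppression (GFPSEQ) is the bin median GFP/RFP, weighted by each variant's estimated cell share per bin, relative to wild-type SUP4oc; variants needed ≥100 reads and ≥30 cells.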

Variant | nonsense suppression
CUCUCGGUAGCCAAGUUGGUUUAAGGCGCAAGCCCUUAAUUUAUCACUACGAAAUCUUGAGAUCGGGCGUUCGACUCGCCCCAGGGAGAUUUUUUCCUCGAGCAA [A33C U35C C83A] | ≤ 0.026
CUCUCGGUAGCCAAGUUGGUUUAAGGCGCAUGACUUUAAUUUAUCACUACGAAAUCUUCAGAUCGGGCGUUCGACUCGCCCCCGGGAGAUUUUUUCCUCGAGCAA [A31U G59C] | ≤ 0.026
CUCUCGGUAGCCAAGUUGGUUUAAGGCGCAAAACUUUAAUUUAUCACUACGAAAUCUUGAGAUCGGGCGUUCGACGCGCCCCCGGGAGAUUUUUUCCUCGAGCAA [G32A U76G] | ≤ 0.026
CUCUCGGUAGCCAAGUUGGUUUAAGGCGCAUGACUUUAAUUUAUCACUACGAAAGCUUGAGAUCGGCCGUUCGACUCGCCCCCGGGAGAUUUUUUCCUCGAGCAA [A31U U55G G67C] | ≤ 0.026
CUCUCGGUAGCCAAGUUGGUUUAAGGCGCAAGGCUUUAAUUUAUCACUACGAAUUCUUGAGAUCGGGCGUUCGACUCGCCCCCGGGAGAUUUUUUCCUCGAGCAA [A33G A54U] | 0.0526
CUCUCGGUAGCCAAGUUGGUUUAAGGCGCAAGCCUUUAAUUUAUCACUACGAAAUCUUGAGAUCGGGCGUGCGACUCGCCCCCGGAAGAUUUUUUCCUCGAGCAA [A33C U71G G86A] | ≤ 0.026
CUCUCGGUAGCCAAGUUGGUUUAAGGCGCAAGGCUUUAAUUUAUCACUACGAAAUCUUGAGAUCGGGCGUUCGAAUCGCCCCCGGGAGAUUUUUUCCUCGAGCAA [A33G C75A] | 0.235
CUCUCGGUAGCCAAGUUGGUUUAAGGCGCAAGGCUUUAAUUUAUCACUACGAAAUCUUGAGAUCGGGCGUUCGAGUCGCCCCCGGGAGAUUUUUUCCUCGAGCAA [A33G C75G] | 0.216
CUCUCGGUAGCCAAGUUGGUUUAAGGCGCAAUACUUUAAUUUAUCACUACGAACUCUUGAGAUCGGGCGUUCGACUCGCCGCCGGGAGAUUUUUUCCUCGAGCAA [G32U A54C C81G] | ≤ 0.026
CUCUCGGUAGCCAAGUUGGUUUAAGGCGCAAUACUUUAAUUUAUCACUACGAAAUCUUGAGAUCGGGCGCUCGACUCGCCCCCGGGAGAUUUUUUCCUCGAGCAA [G32U U70C] | ≤ 0.026
CUCUCGGUAGCCAAGUUGGUUUAAGGCGCAAGCCUUUAAUUUAUCACUACGAAACUUUGAGAUCGUGCGUUCGACUCGGCCCCGGGAGAUUUUUUCCUCGAGCAA [A33C U55C C56U G66U C79G] | ≤ 0.026
CUCUCGGUAGCCAAGUUGGUUUAAGGCGCAUGACUUUAAUUUAUCACUACGAAAUCAUGAGAUCGGGCGUUCGACUCGCCCCCGGGAGAUUUUUUCCUCGAGCAA [A31U U57A] | 0.963
CUCUCGGUAGCCAAGUUGGUUUAAGGCGCAUGACUUUAAUUUAUCACUACGAAAUCUUGAGAUCGGGCGUUCUACUCGCCCCCGGGAGAUUUUUUCCUCGAGCAA [A31U G73U] | ≤ 0.026
CUCUCGGUAGCCAAGUUGGUUUAAGGCGCAAGCCUUUAAUUUAUCACUACGAAAUCUUGAUAUCGUGCGUUCGACUCGCCCCCGGGAGAUUUUUUCCUCGAGCAA [A33C G61U G66U] | ≤ 0.026
CUCUCGGUAGCCAAGUUGGUUUAAGGCGCAUGACUUUAAUUUAUCACUACGAAAUCUUGAGAUCGGGCGUUCGACUCGCCAGCGGGAGAUUUUUUCCUCGAGCAA [A31U C81A C82G] | ≤ 0.026
CUCUCGGUAGCCAAGUUGGUUUAAGGCGCAAGCCUUUAAUUUAUCACUACGAAAUCGUGAGAUGGGGCGUUCGACUCGCCCCCGGGAGAUUUUUUCCUCGAGCAA [A33C U57G C64G] | ≤ 0.026
CUCUCGGUAGCCAAGUUGGUUUAAGGCGCAUGACUUUAAUUUAUCACUACGAAAUCUUGAGAUCGGGCGUUCGACUCGCCCCCGAGAGAUUUUUUCCUCGAGCAA [A31U G85A] | 0.164
CUCUCGGUAGCCAAGUUGGUUUAAGGCGCAUGACUUUAAUUUAUCACUACGAAAUCUUGAGAUCGGGCGUUCGACACGCCCCCGGGAGAUUUUUUCCUCGAGCAA [A31U U76A] | 0.0413
CUCUCGGUAGCCAAGUUGGUUUAAGGCGCAAUACUUUAAUUUAUCACUACGAAAUCUUGAGAUCGGGCGUUCGACCCGCCCCCGGGAGAUUUUUUCCUCGAGCAA [G32U U76C] | ≤ 0.026
CUCUCGGUAGCCAAGUUGGUUUAAGGCGCAAGGCUUUAAUUUAUCACUACGAAAUCUUGAGAUCGGGCGUUCGACUCGCCCCCGGGGGAUUUUUUCCUCGAGCAA [A33G A87G] | 0.0348
CUCUCGGUAGCCAAGUUGGUUUAAGGCGCAUGACUUUAAUUUAUCACUACGAAAUCUUGAUAUCGGGCGUUCGACUCGCCCCCGGGAGAUUUUUUCCUCGAGCAA [A31U G61U] | 0.0345
CUCUCGGUAGCCAAGUUGGUUUAAGGCGCAAUACUUUAAUUUAUCACUACGAAAUCUUGAGAUCGGGCGUUCGACUCGACCCCGGGAGAUUUUUUCCUCGAGCAA [G32U C79A] | ≤ 0.026
CUCUCGGUAGCCAAGUUGGUUUAAGGCGCAAAACUUUAAUUUAUCACUACGAAAUCUUGAGAUCGGGCGUUCGACUCGACCCCGGGAAAUUUUUUCCUCGAGCAA [G32A C79A G88A] | ≤ 0.026
CUCUCGGUAGCCAAGUUGGUUUAAGGCGCAACACUUUAAUUUAUCACUACGAAAUCUUGAGAUCGGGCGUUCGACUCGCCGCCGGGAGAUUUUUUCCUCGAGCAA [G32C C81G] | ≤ 0.026
CUCUCGGUAGCCAAGUUGGUUUAAGGCGCAAUACUUUAAUUUAUCACUACGAAAUGUUGAGAUCGGGCGUUCGACUCGCCCCCGGGAGAUUUUUUCCUCGAGCAA [G32U C56G] | 0.207
CUCUCGGUAGCCAAGUUGGUUUAAGGCGCAUGACUUUAAUUUAUCACUACGAAAUCUUGAGAUCGGGCGUUCGACUCGCCUCCGGGAGAUUUUUUCCUCGAGCAA [A31U C81U] | 0.0322
CUCUCGGUAGCCAAGUUGGUUUAAGGCGCAAAACUUUAAUUUAUCACUACGAAAUCUUGAGGUCGGGCGUGCGACUCACCCCCGAGAGAUUUUUUCCUCGAGCAA [G32A A62G U71G G78A G85A] | ≤ 0.026
